In ChEMBL document CHEMBL4229376, “Optimization of the pharmacokinetic properties of potent anti-trypanosomal triazine derivatives” (Eur J Med Chem, 2018):
Activity calls are given as the source filed them. The calls are words filed in the database; no cut-off is given here.

Legend:
[1] = Protein binding in mouse plasma at 2 uM after 6 hrs by equilibrium dialysis and LC-MS analysis; assay type: ADME, cell-free; conditions: read-out: PPB (converted)
[2] = AUC (0 to >4 hrs) in Swiss mouse infected with Trypanosoma brucei brucei Squib 427 at 50 mg/kg, po bid for 5 days by UPLC/MS/ESI analysis; assay type: ADME, organism-based; conditions: in vivo
[3] = Half life in Swiss mouse at 25 mg/kg, po administered as single dose after 24 hrs by UPLC/MS/ESI analysis; assay type: ADME, organism-based; conditions: in vivo
Method in brief: (§1)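 Mice were given the compound orally as a single dose of either 25 or 50 mg/kg, one group per dose. Plasma concentrations were followed over time up to 24 h, and the pharmacokinetic parameters were derived from the concentration-time profile.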

[4] = Drug uptake in Swiss mouse blood at 25 mg/kg, po administered as single dose after 2 hrs by UPLC/MS/ESI analysis; assay type: ADME, organism-based; conditions: whole blood, read-out: Drug uptake; method in brief: as §1
[5] = Drug metabolism in mouse liver microsomes assessed as CYP450 mediated compound […] by measuring parent compound remaining at 5 uM after 15 mins in presence of NADPH by UPLC/MS/ESI analysis; assay type: ADME; conditions: read-out: Stability
[6] = Drug metabolism in mouse liver microsomes assessed as UGT mediated compound […] by measuring parent compound remaining at 5 uM after 15 mins in presence of UDPGA by UPLC/MS/ESI analysis; assay type: ADME; conditions: 0.25 h
Method in brief: (§2)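 Metabolic stability was run with mouse liver microsomal fraction (S9) and read as percent parent compound remaining over incubation time. Diclofenac served as the reference compound.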

[7] = AUC (0 to >4 hrs) in Swiss mouse infected with Trypanosoma brucei brucei Squib 427 at 25 mg/kg, po administered as single dose by UPLC/MS/ESI analysis; assay type: ADME, organism-based; conditions: in vivo
Plasmodium falciparum = assay: Antiplasmodial activity against chloroquine-resistant Plasmodium falciparum K1 infected in human erythrocytes after 72 hrs by Malstat reagent-based spectrophotometric analysis; assay type: functional, organism-based; conditions: K1, 72 h
[8] = tested on: Trypanosoma brucei brucei; assay: Antitrypanosomal activity against Trypanosoma brucei brucei Squib 427 assessed as reduction in parasite growth at 7 to 14 times IC50 after 48 hrs resazurin dye-based fluorimetric analysis; assay type: functional, organism-based
Method in brief: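 In vitro time course of T. b. brucei growth in the presence of compound, with parasite growth expressed as % of control.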

[9] = Drug metabolism in human liver microsomes assessed as UGT mediated compound […] by measuring parent compound remaining at 5 uM after 15 mins in presence of UDPGA by UPLC/MS/ESI analysis; assay type: ADME; conditions: read-out: Stability
[10] = tested on: Trypanosoma brucei brucei; assay: Antitrypanosomal activity against Trypanosoma brucei brucei Squib 427 infected in Swiss mouse assessed as mean survival days at 10 mg/kg, ip administered as single dose for 5 days; assay type: functional
Method in brief: (§3)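 Acute mouse infection model with T. b. brucei. Dosing ran for 5 days after infection, orally or intraperitoneally, once or twice daily. Groups were 3 mice each, with vehicle-treated infected controls. The read-out was mean survival time in days, plus the number of survivors on day 14 post-infection.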

[11] = Drug level in Swiss mouse blood infected with Trypanosoma brucei brucei Squib 427 at 25 mg/kg, po bid for 5 days measured after 1 hr after last dose by UPLC/MS/ESI analysis; assay type: ADME, organism-based; conditions: whole blood, read-out: Drug uptake
Mus musculus [12] = assay: Apparent volume of distribution in Swiss mouse infected with Trypanosoma brucei brucei Squib 427 at 25 mg/kg, po administered as single dose after 24 hrs by UPLC/MS/ESI analysis; assay type: ADME, organism-based; conditions: in vivo
Trypanosoma cruzi = assay: Antitrypanosomal activity against nifurtimox-sensitive Trypanosoma cruzi Tulahuen CL2 infected in human MRC5 SV2 cells assessed as reduction in parasite burden after 168 hrs by CPRG and Nonidet based spectrophotometric analysis; assay type: functional, organism-based; conditions: Tulahuen CL2, MRC-5 SV2, 168 h
Peritoneal macrophage = assay: Cytotoxicity against mouse primary peritoneal macrophages after 72 hrs by resazurin dye-based fluorimetric analysis; assay type: cell-based
[13] = Drug level in Swiss mouse blood infected with Trypanosoma brucei brucei Squib 427 at 50 mg/kg, po bid for 5 days measured after 1 hr after last dose by UPLC/MS/ESI analysis; assay type: ADME, organism-based; conditions: whole blood, read-out: Drug uptake
[14] = Cmax in Swiss mouse infected with Trypanosoma brucei brucei Squib 427 at 50 mg/kg, po bid for 5 days after 24 hrs by UPLC/MS/ESI analysis; assay type: ADME, organism-based; parameters: dose 50 mg/kg, route oral; conditions: in vivo
Mus musculus [15] = assay: Apparent volume of distribution in Swiss mouse at 25 mg/kg, po administered as single dose after 24 hrs by UPLC/MS/ESI analysis; assay type: ADME, organism-based; conditions: in vivo
Method in brief: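 Mice in groups received one oral dose of 25 or 50 mg/kg. Plasma concentrations were followed over time up to 24 h, and PK parameters including T1/2 were derived from the concentration–time profile.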

[16] = Drug uptake in Swiss mouse blood at 25 mg/kg, po administered as single dose after 1 hr by UPLC/MS/ESI analysis; assay type: ADME, organism-based; conditions: whole blood, read-out: Drug uptake; method in brief: as §1
[17] = tested on: Trypanosoma brucei brucei; assay: Antitrypanosomal activity against Trypanosoma brucei brucei Squib 427 infected in Swiss mouse assessed as mouse survival at 10 mg/kg, ip administered as single dose for 5 days and measured on day 14 post infection; assay type: functional, organism-based
Method in brief: (§4)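 Acute T. b. brucei mouse infection model. Dosing was PO or IP at 10–50 mg/kg, once (SID) or twice (BID) daily for 5 days after infection, with 3 mice per group. […] Read-outs were mean survival time and survivors on day 14 post infection.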

[18] = tested on: Trypanosoma brucei brucei; assay: Antitrypanosomal activity against Trypanosoma brucei brucei Squib 427 infected in Swiss mouse assessed as mean survival days at 50 mg/kg, po administered as single dose for 5 days; assay type: functional; method in brief: as §3
[19] = Half life in Swiss mouse infected with Trypanosoma brucei brucei Squib 427 at 25 mg/kg, po administered as single dose after 24 hrs by UPLC/MS/ESI analysis; assay type: ADME, organism-based; conditions: in vivo
[20] = Protein binding in mouse plasma assessed as drug recovery at 10 uM after 6 hrs by equilibrium dialysis and LC-MS analysis; assay type: ADME, cell-free; conditions: read-out: Drug recovery
[21] = Clearance in Swiss mouse infected with Trypanosoma brucei brucei Squib 427 at 50 mg/kg, po bid for 5 days after 24 hrs by UPLC/MS/ESI analysis; assay type: ADME, organism-based; conditions: in vivo
[22] = tested on: Trypanosoma brucei brucei; assay: Antitrypanosomal activity against Trypanosoma brucei brucei Squib 427 infected in Swiss mouse assessed as mouse survival at 50 mg/kg, po administered as single dose for 5 days and measured on day 14 post infection; assay type: functional, organism-based; method in brief: as §4
[23] = Protein binding in 10% FBS in Trypanosoma brucei culture medium at 2 uM after 6 hrs by equilibrium dialysis and LC-MS analysis; assay type: ADME, cell-free, Bos taurus, Serum; conditions: cattle, read-out: PB
[24] = Drug metabolism in human liver microsomes assessed as CYP450 mediated compound […] by measuring parent compound remaining at 5 uM after 30 mins in presence of NADPH by UPLC/MS/ESI analysis; assay type: ADME; conditions: read-out: Stability
Mus musculus [25] = assay: Apparent volume of distribution in Swiss mouse infected with Trypanosoma brucei brucei Squib 427 at 50 mg/kg, po bid for 5 days after 24 hrs by UPLC/MS/ESI analysis; assay type: ADME, organism-based; conditions: in vivo
[26] = Drug uptake in Swiss mouse blood at 50 mg/kg, po administered as single dose after 0.25 hrs by UPLC/MS/ESI analysis; assay type: ADME, organism-based; conditions: whole blood, read-out: Drug uptake; method in brief: as §1
[27] = Drug level in Swiss mouse blood infected with Trypanosoma brucei brucei Squib 427 at 50 mg/kg, po bid for 5 days measured after 4 hrs after last dose by UPLC/MS/ESI analysis; assay type: ADME, organism-based; conditions: whole blood, read-out: Drug uptake
[28] = Drug metabolism in mouse liver microsomes assessed as UGT mediated compound […] by measuring parent compound remaining at 5 uM after 30 mins in presence of UDPGA by UPLC/MS/ESI analysis; assay type: ADME; conditions: 0.5 h; method in brief: as §2

SMILES: Nc1nc(Nc2ccc(F)cc2)nc(Oc2ccc(F)cc2)n1
- fraction unbound at 6 h, 2 µM [1]: 0.04
- AUC [2]: 9350 ng·h/mL
- half-life [3]: 4.14 h
- concentration at 2 h [4]: 1320 ng/mL
- remaining at 0.25 h, 5 µM [5]: 76%
- Stability [6]: 97%
- AUC at 4 h [7]: 4710 ng·h/mL
- IC50 (Plasmodium falciparum): > 64 µM
- Activity [8]: inactive
- remaining at 0.25 h, 5 µM [9]: 107%
- MST [10]: 7 days
- concentration at 1 h [11]: 2410 ng/mL
- Vz (Mus musculus [12]): 13 L
- IC50 (Trypanosoma cruzi): > 64 µM
- IC50 (Peritoneal macrophage): > 64 µM
- concentration at 1 h [13]: 3800 ng/mL
- Cmax [14]: 3830 ng/mL
- Vz (Mus musculus [15]): 26.7 L
- concentration at 1 h [16]: 1180 ng/mL
- Activity [17]: inactive
- MST [18]: 7 days
- half-life [19]: 0.85 h
- recovery at 6 h, 10 µM [20]: 75.4%
- CL/F [21]: 89.9 mL/min
- Activity [22]: inactive
- fraction unbound at 6 h, 2 µM [23]: 0.5 to 0.51
- remaining at 0.5 h, 5 µM [24]: 85%
- Vz (Mus musculus [25]): 10.9 L
- concentration at 0.25 h [26]: 1320 ng/mL
- concentration at 4 h [27]: 800 ng/mL
- Stability [28]: 103%
